Experimental data from different studies.
Target: Cyclin-dependent kinase 8 (CDK8, Homo sapiens, UniProt P49336)

O=C(Nc1c[nH]nc1C(=O)NC1CCNCC1)c1cc(F)cc(F)c1  remaining binding (binding; competition with immobilised ligand; 1 µM): 97%
O=C(c1ccc(Nc2ncc(Cl)c(-c3cc4ccccc4s3)n2)cc1)N1CCC(N2CCCC2)CC1  remaining binding (binding; competition with immobilised ligand; 1 µM): 100%
CCN1CCN(Cc2ccc(C(=O)Nc3ccc(C)c(Oc4ccc5c(c4)CC(=O)N5)c3)cc2C(F)(F)F)CC1  remaining binding (binding; competition with immobilised ligand; 1 µM): 67%
Cc1cc(NC(=O)c2cccc(S(F)(F)(F)(F)F)c2)cc(-n2ccn3nc(-c4cccnc4)cc23)c1  remaining binding (cell-free assay; competition with immobilised ligand; 1 µM): 86.2%
CNC(=O)[C@@H]1CC[C@@H](n2c(-c3ccc4cnccc4c3)nc3ccc(C(=O)NCc4cccc(C(N)=O)c4)cc32)C1  remaining binding (binding; competition with immobilised ligand; 1 µM): 100%
CN(C)c1ncc(F)c(-c2cnn3ncccc23)n1  remaining binding (binding; 1 µM): 87%
CN(C)c1ncnc(-c2ccc3nc(Nc4cc(CN5CCN(C(=O)CC(F)(F)F)CC5)ccn4)[nH]c3c2)c1Cl  remaining binding (cell-free assay; competition with immobilised ligand; 1 µM): 90%
N[C@@H]1CCN(c2nccc(-c3cnn4ncccc34)n2)C1  remaining binding (binding; 1 µM): 100%
CC1=C(C#N)C(c2ccc3c(c2)c(NC(=O)c2ccccc2C)nn3C)C(C#N)=C(C)N1  remaining binding (cell-free assay; competition with immobilised ligand; 1 µM): 97%
CN(C)c1nccc(-c2cnn3ncccc23)n1  remaining binding (binding; 1 µM): 100%
C[C@H](NC(=O)c1cnc2n1[C@](C)(Cc1ccc(C#N)cc1)C(=O)N2c1cc(Cl)c(F)c(Cl)c1)C(=O)NC1(c2ccccn2)CC1  remaining binding (cell-free assay; competition with immobilised ligand; 1 µM): 100%
COc1cnc(Nc2cccc(S(N)(=O)=O)c2)nc1N1CCN(c2ccccc2)CC1  remaining binding (binding; competition with immobilised ligand; 1 µM): 95%
O=C(c1ccc(Nc2nccc(-c3cc4ccccc4s3)n2)cc1)N1CCC(N2CCCC2)CC1  remaining binding (binding; competition with immobilised ligand; 1 µM): 91%
CCOCCn1cc(C(=O)Nc2ccc(-n3nc(-c4cccnc4)cc3C(F)(F)F)cn2)ccc1=O  remaining binding (cell-free assay; competition with immobilised ligand; 1 µM): 100%
CN(c1nccc(-c2cnn3ncccc23)n1)C1CC1  remaining binding (binding; 1 µM): 100%
FC(F)(F)Oc1cccc(-c2cnc3ccc(-c4ccncc4)nn23)c1  remaining binding (cell-free assay; competition with immobilised ligand; 5 µM): 12%
F[C@@H]1CCN(c2nccc(-c3cnn4ncccc34)n2)C1  remaining binding (binding; 1 µM): 100%
C[C@@]1(Cc2ccc(C#N)cc2)C(=O)N(c2cc(Cl)cc(Cl)c2)c2ncc(C(=O)NC3(c4nc(C5CCC5)no4)CC3)n21  remaining binding (cell-free assay; competition with immobilised ligand; 1 µM): 100%
C[C@@H]1CCN(c2nccc(-c3cnn4ncccc34)n2)C1  remaining binding (binding; 1 µM): 51%
O=C(NCCCN1CCOCC1)c1ccc(Nc2nccc(-c3cc4ccccc4s3)n2)cc1  remaining binding (binding; competition with immobilised ligand; 1 µM): 79%
